Among all 85,000 compounds or so, about 940 (1.1%) were called active.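 How the source made its calls: active means viability at or below 50% in the single dose screen; inactive means viability above 50%.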 Only a selection was taken, and actives are over-represented in it overall.
assay: antiproliferative effect on LL 47 fibroblasts – human, LL 47 cells, CellTiter-Glo luminescence, primary screen (AID 719); settings: LL 47 human lung fibroblast viability, ATP luminescence; at 10 µM; hits give low values;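 further: compound exposure lasted 72 h before the ATP readout; 100% = median luminescence of untreated cell-only wells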
How it was run: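 Material: human lung fibroblast line LL 47, low passage; Evaluation: viability percentage against median untreated-cell control; Buffer or medium: 15% FBS in IMEM; Incubation: 72 h compound exposure at 37 °C after overnight plating; Dosing: 0.1% DMSO in all compound wells; Measured by: CellTiter-Glo luminescence.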

Compound | viability
CCC(c1nnnn1C(C)(C)C)N(Cc1cc2cccc(C)c2n2nnnc12)C1CCCC1 (stereo not given) | 95.7% (inactive)
COc1ccc(C2=CC(c3cccc(OC)c3)n3nnnc3N2)cc1 (stereo not given) | 86.1% (inactive)
CO/N=C(/CS(=O)(=O)c1ccc(Br)cc1)c1ccc(OC)cc1 | 90.9% (inactive)
CN(Cc1ccccc1)C(=O)COc1ccccc1 | 104% (inactive)
O=C(CCS(=O)(=O)c1ccccc1)Nc1nc2c(s1)CCCC2 | 47.7% (active)
CCOC(=O)c1sc(C)c2c1NC(C)(c1cccc3ccccc13)NC2=O (stereo not given) | 78.7% (inactive)
CCN1CCN(C(c2cccnc2)c2cc(Cl)c3cccnc3c2O)CC1 (stereo not given) | 75.3% (inactive)
CCOc1cc(N2CCOCC2)c(OCC)cc1NC(=O)COC(=O)[C@H](Cc1c[nH]c2ccccc12)NC(C)=O | 105% (inactive)
CC1=CC(C)(C)Nc2ccc(OC(=O)C(Cc3ccccc3)N3C(=O)C4CCCCC4C3=O)cc21 (stereo not given) | 94.3% (inactive)
CCOC(=O)c1sc(NC(=O)CCN2CCOCC2)c(C(=O)OCC)c1C | 80.1% (inactive)
CCOc1cccc(-n2nnnc2-c2ccc(OC)cc2)c1 | 47.7% (active)
CNc1nc(SC)nc(N(C#N)CC(=O)OC)n1 | 107% (inactive)
Cc1cc(SCC(=O)c2ccccc2)nc(SCC(=O)c2ccccc2)n1 | 102% (inactive)
Cc1cc(C)c2c(n1)nn1c(N3CCN(c4cccc(Cl)c4)CC3)cc(C)nc21 | 36.8% (active)
COCCn1c(SCc2nnc(-c3ccc(OC)c(OC)c3)o2)nc2sc3c(c2c1=O)CCC3 | 99.8% (inactive)
Cc1cc(Cl)c(S(=O)(=O)N(C)C)cc1OCC(N)=O | 101% (inactive)
O=C(Cn1c(-c2cscn2)nc2ccccc21)Nc1ccc(Cl)cc1 | 90.7% (inactive)
N#CC1=C(N)Oc2c(sc3ccccc23)C1c1ccco1 (stereo not given) | 20.2% (active)

Compound | viability
COc1ccc(CC(=O)Nc2ccc(-c3nnc(-c4ccc(C)cc4)o3)cc2)cc1 | 30.9% (active)
Oc1c(Cl)cc(Cl)c(Cl)c1Cc1c(O)c(Cl)cc(Cl)c1Cl | 46.4% (active)
Cn1c(NC(=O)c2ccc3c(c2)OCO3)cc(=O)n(C)c1=O | 97% (inactive)
O=C(CCN1C(=O)c2ccccc2C1=O)NCCN1CCOCC1 | 104% (inactive)
CCOc1ccc(-n2c(N)c(C(=O)NCC3CCCO3)sc2=S)cc1 (stereo not given) | 101% (inactive)
CC1(C)CC(=O)C=C(N2CCCC2)C1 | 112% (inactive)
Cc1ccc(OCC(=O)Nc2ccc(-c3nnc(-c4ccco4)o3)cc2)cc1 | 91.8% (inactive)
COc1ccccc1NC1=NC(c2ccc(Cl)cc2)N=C(N)N1 (stereo not given) | 45.8% (active)
C/C(=N\NC(=O)c1nc(C)cc(C)n1)c1ccccc1 | 106% (inactive)
CC/C(O)=N\S(=O)(=O)c1ccc(N=NN(C)C)cc1 | 97.5% (inactive)
CCCn1c(=O)c2ccccc2n2c(SCC(=O)/C(C#N)=C(\C)N)nnc12 | 93.4% (inactive)
Cc1cc(Br)ccc1NC(=O)C1CCCO1 (stereo not given) | 91.1% (inactive)
CC(C)(C)C1CCc2c(sc3nc(SCC(N)=O)nc(N)c23)C1 (stereo not given) | 99% (inactive)
COc1ccc(NC(=O)CCN2CCCC2)c(OC)c1 | 104% (inactive)
CCOc1cc(NC(=O)c2cnccn2)c(OCC)cc1NC(=O)c1ccc(C)cc1 | 97.9% (inactive)
COC(=O)C(NC(C)=O)(Nc1nc2c(s1)CCCC2)C(F)(F)F (stereo not given) | 103% (inactive)
C/C=C/C(=O)Nc1nnc(C(C)C)s1 | 103% (inactive)

Reference: PubChem BioAssay AID719 (SRMLSC, 2007)
